Measured values as given in ChEMBL document CHEMBL3351863, “Optimization of 2-phenyl-pyrimidine-4-carboxamides towards potent, orally bioavailable and selective P2Y(12) antagonists for inhibition of platelet aggregation” (Bioorg Med Chem Lett, 2014).

Key:
[1] = AUC in Wistar rat at 10 mg/kg, po; assay type: ADME, organism-based, Plasma; parameters: dose 10 mg/kg, route oral; details: Wistar, plasma
Summary of the method: (§1)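 Rats dosed by iv infusion at 1 mg/kg (n = 2) or orally at 10 mg/kg (n = 3); plasma levels measured, limit of quantification ca. 1 ng/mL.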

[2] = Cmax in Wistar rat at 10 mg/kg, po; assay type: ADME, organism-based; parameters: dose 10 mg/kg, route oral; details: Wistar, in vivo; summary of the method: as §1
[3] = Clearance in Wistar rat at 1 mg/kg, iv; assay type: ADME, organism-based; parameters: dose 1 mg/kg, route intravenous; details: in vivo; summary of the method: as §1
[4] = Lipophilicity, logD of the compound; assay type: physicochemical; details: octanol/water
[5] = system: Platelet; test: Inhibition of ADP-induced platelet aggregation in human platelet rich plasma by in-vitro light transmission aggregometry assay; assay type: functional
Summary of the method: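 Human platelet-rich plasma incubated with compound, aggregation induced by 3 µM ADP and read by light transmission aggregometry; IC₅₀ derived from concentration–response curve.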

[6] = Potency shift, ratio of IC50 for inhibition of ADP-induced platelet aggregation in human platelet rich plasma to IC50 for displacement of [3H]-2-methyl-thio-adenosine 5'-diphosphate from human recombinant P2Y12 expressed in CHO cell membranes
[7] = Half life in Wistar rat at 1 mg/kg, iv or 10 mg/kg, po; assay type: ADME, organism-based; details: in vivo; summary of the method: as §1
[8] = Volume of distribution at steady state in Wistar rat at 1 mg/kg, iv or 10 mg/kg, po; assay type: ADME, organism-based; details: in vivo, read-out: Vdss; summary of the method: as §1
[9] = target: P2Y purinoceptor 12 (Homo sapiens, UniProt Q9H244); test: Displacement of [3H]-2-methyl-thio-adenosine 5'-diphosphate from human recombinant P2Y12 expressed in CHO cell membranes by scintillation counting method
Summary of the method: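 CHO cells expressing recombinant P2Y₁₂ receptors, incubated with tritium-labeled 2-methyl-thio-adenosine 5'-diphosphate plus test compound; IC₅₀ from displacement curves, each point in triplicate; reference compound run with every compound set, and set re-analyzed if its IC₅₀ fell outside pre-set 95% confidence interval.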

[10] = Oral bioavailability in Wistar rat at 10 mg/kg; assay type: ADME, organism-based; details: Wistar, in vivo; summary of the method: as §1
[11] = target: Cytochrome P450 2C9 (Homo sapiens, UniProt P11712); test: Inhibition of CYP2C9 in human liver microsomes assessed as reduction in diclofenac 4'-hydroxylation; assay type: ADME
[12] = target: T1, Cytochrome P450 3A4 (Homo sapiens, UniProt P08684); test: Inhibition of CYP3A4 in human liver microsomes assessed as reduction in testosterone 6beta-hydroxylation; assay type: ADME
[13] = target: T1, Cytochrome P450 3A4; test: Inhibition of CYP3A4 in human liver microsomes assessed as reduction in midazolam 1'-hydroxylation; assay type: ADME
[14] = target: Voltage-gated inwardly rectifying potassium channel KCNH2 (Homo sapiens, UniProt Q12809); test: Inhibition of human ERG expressed in HEK cells by patch-clamp assay; assay type: cell-based; details: hek293
[15] = system: Liver microsome; test: Metabolic stability assay in rat liver microsomes assessed as parent drug disappearance at 1 uM after 20 mins by HPLC and mass spectrometry method; assay type: ADME
[16] = target: Cytochrome P450 2D6 (Homo sapiens, UniProt P10635); test: Inhibition of CYP2D6 in human liver microsomes assessed as reduction in dextromethorphan-O demethylation; assay type: ADME
[17] = Solubility in basic pH; assay type: physicochemical
[18] = system: Platelet; test: Inhibition of ADP-induced platelet aggregation in human platelet rich plasma assessed as remaining activity at 500 nM by in-vitro light transmission aggregometry assay; assay type: functional
Summary of the method: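 Light transmission aggregometry in human platelet-rich plasma; compound incubated, aggregation triggered with 3 µM ADP; remaining activity (RA) recorded at a single compound level (1000, 500 or 100 nM).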

[19] = system: Liver microsome; test: Metabolic stability assay in human liver microsomes assessed as parent drug disappearance at 1 uM after 20 mins by HPLC and mass spectrometry method; assay type: ADME
[20] = Solubility in neutral pH; assay type: physicochemical

T1 sequence (P08684 whole entry): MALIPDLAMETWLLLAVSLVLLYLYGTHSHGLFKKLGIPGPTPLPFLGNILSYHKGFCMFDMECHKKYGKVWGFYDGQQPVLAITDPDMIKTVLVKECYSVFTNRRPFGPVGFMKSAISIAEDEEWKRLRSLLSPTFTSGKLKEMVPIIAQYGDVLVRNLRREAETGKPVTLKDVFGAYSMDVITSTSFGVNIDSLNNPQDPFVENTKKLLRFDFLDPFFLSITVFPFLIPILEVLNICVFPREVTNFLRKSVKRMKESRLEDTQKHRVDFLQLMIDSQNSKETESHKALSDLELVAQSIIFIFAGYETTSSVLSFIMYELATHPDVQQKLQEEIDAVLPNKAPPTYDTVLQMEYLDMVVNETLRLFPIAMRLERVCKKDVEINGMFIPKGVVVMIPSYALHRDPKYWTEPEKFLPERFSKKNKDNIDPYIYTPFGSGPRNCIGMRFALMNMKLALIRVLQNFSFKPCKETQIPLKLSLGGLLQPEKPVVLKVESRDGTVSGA
P2Y purinoceptor 12, sequence (Q9H244 whole entry): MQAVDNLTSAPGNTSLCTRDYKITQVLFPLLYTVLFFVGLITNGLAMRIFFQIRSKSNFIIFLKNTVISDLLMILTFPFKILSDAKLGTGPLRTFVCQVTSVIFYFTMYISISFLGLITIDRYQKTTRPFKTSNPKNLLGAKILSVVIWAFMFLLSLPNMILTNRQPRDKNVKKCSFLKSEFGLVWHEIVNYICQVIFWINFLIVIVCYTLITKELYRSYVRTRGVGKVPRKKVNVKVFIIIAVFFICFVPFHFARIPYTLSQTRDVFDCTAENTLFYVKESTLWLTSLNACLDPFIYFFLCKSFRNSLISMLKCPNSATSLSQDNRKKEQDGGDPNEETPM
Cytochrome P450 2D6, sequence (P10635 whole entry): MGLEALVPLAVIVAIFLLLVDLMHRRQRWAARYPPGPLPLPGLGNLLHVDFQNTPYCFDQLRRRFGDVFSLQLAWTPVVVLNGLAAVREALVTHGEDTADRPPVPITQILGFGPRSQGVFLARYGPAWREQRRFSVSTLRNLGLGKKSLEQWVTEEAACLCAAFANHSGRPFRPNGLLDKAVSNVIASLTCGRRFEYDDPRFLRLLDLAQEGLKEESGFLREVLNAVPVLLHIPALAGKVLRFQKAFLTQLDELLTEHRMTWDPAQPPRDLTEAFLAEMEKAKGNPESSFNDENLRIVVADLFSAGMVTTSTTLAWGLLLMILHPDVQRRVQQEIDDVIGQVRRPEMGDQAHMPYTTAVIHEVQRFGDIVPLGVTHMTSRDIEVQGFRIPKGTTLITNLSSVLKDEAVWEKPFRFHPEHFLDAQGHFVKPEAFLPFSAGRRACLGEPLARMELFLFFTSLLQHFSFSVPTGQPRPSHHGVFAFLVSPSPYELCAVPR
Cytochrome P450 2C9, sequence (P11712 whole entry): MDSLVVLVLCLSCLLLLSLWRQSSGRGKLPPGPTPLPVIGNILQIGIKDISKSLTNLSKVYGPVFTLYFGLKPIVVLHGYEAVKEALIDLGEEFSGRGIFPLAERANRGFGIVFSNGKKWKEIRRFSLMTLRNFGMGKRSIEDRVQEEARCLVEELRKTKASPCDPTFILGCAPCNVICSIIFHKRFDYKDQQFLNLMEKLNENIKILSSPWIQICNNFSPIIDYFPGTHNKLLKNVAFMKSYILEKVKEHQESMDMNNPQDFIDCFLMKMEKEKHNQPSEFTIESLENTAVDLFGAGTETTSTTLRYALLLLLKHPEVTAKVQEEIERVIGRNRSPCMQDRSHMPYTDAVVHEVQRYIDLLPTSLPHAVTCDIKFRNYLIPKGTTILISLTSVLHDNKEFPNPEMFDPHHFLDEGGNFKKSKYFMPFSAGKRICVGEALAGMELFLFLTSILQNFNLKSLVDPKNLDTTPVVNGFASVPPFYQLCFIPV
Voltage-gated inwardly rectifying potassium channel KCNH2, sequence (Q12809 whole entry): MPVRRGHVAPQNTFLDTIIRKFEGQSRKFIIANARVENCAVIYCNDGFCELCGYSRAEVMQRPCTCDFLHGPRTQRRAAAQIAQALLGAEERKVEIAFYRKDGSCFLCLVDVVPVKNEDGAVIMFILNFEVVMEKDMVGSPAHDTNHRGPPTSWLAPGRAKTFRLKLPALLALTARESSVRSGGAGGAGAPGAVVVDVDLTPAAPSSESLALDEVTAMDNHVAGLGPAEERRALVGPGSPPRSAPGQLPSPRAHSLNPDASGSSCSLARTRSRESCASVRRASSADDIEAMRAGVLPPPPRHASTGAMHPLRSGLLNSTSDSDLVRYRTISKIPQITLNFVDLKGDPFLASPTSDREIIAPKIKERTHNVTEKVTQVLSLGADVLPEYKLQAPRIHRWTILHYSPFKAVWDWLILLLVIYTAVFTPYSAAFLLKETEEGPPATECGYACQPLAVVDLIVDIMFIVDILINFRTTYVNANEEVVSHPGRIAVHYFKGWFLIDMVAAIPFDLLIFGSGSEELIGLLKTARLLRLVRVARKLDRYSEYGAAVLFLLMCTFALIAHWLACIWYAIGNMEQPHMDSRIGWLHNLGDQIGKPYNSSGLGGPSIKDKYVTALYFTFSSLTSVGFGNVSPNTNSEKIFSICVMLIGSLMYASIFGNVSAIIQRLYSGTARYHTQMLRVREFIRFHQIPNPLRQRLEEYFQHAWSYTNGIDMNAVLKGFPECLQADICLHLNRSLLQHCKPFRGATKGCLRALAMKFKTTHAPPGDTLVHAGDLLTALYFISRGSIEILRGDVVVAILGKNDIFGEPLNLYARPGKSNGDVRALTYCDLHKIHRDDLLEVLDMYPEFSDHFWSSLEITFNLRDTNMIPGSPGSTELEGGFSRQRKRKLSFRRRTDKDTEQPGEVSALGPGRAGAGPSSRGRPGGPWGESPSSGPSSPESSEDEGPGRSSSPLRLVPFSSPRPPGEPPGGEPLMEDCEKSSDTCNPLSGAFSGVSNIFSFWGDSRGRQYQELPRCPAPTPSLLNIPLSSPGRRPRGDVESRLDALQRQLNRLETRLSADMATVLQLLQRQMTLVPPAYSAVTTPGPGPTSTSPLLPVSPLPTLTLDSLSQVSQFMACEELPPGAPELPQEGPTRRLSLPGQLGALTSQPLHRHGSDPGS

AUC [1] [µM·h]	Cmax [2] [µM]	clearance [3] [mL/min/kg]	logD [4]	half-life [7] [h]	Vd [8] [L/kg]	IC50 [9] [nM]	bioavailability [10] [%]	Structure (SMILES)	Ratio IC50 [6]	other results
6	7.62	17	1.9	2	0.4	4.8	33	CCCCOC(=O)N1CCN(C(=O)[C@H](CCC(=O)O)NC(=O)c2cc([C@H]3C[C@@H]3COC)nc(-c3ccccc3)n2)CC1	6.4	IC50 ([5]; platelet): 31 nM
2.31	2.82	14	0.8	0.55	0.3	43	11	CCOC(=O)N1CCN(C(=O)[C@H](CCC(=O)O)NC(=O)c2cc([C@@H]3C[C@H]3COC)nc(-c3ccccc3)n2)CC1	14	inhibition (INH) [11]: Not Active; inhibition (INH) [12]: Not Active; inhibition (INH) [13]: Not Active; inhibition (INH) [14]: Not Active; Stability [15]: Stable; inhibition (INH) [16]: Not Active; IC50 ([5]; Homo sapiens, Platelet, Plasma): 589 nM; solubility [17]: soluble; Activity [18]: 30%; Stability [19]: Stable; solubility [20]: soluble
